Results taken from ChEMBL document CHEMBL1131239, “Orally active benzamide antipsychotic agents with affinity for dopamine D2, serotonin 5-HT1A, and adrenergic alpha1 receptors” (J Med Chem, 1998).

Experiments:
[1] = target: T1, 5-hydroxytryptamine receptor 1A (Rattus norvegicus, UniProt P19327); experiment: Compound was evaluated for its binding affinity against 5-hydroxytryptamine 1A receptor from rat cerebral cortex; assay type: tissue-based
T1 sequence (P19327 whole entry): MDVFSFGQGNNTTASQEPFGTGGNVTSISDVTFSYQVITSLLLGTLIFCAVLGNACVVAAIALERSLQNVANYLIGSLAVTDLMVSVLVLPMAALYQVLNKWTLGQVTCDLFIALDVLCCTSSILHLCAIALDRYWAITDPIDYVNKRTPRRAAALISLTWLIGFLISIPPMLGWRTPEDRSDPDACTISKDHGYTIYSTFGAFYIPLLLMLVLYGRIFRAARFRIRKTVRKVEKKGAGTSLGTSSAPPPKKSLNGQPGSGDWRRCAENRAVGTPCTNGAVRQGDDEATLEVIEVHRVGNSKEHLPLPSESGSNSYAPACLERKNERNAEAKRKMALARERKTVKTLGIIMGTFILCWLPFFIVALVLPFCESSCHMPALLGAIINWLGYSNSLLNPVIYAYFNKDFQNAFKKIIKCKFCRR

[2] = system: Rattus norvegicus; experiment: (§1) compound was tested for antipsychotic activity by conditioned avoidance response(CAR) assay in rats with a pretreatment period of 30 min upon intra peritoneal administration at a concentration of 15 mg/kg.; assay type: functional
Procedure, shortened: (§2)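 Trained rats (N = 4) were run in 1-h sessions on two consecutive days, with the experimenter blind to drug and dose. Fed rats had food and water until placed in the test chambers. Fasted rats had no food overnight before the experiment.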

[3] = target: T2, Adrenergic receptor alpha-1 (Rattus norvegicus, UniProt P15823+P23944+P43140); experiment: Binding affinity against Alpha-1 adrenergic receptor from rat cerebral cortex; assay type: tissue-based
T2 sequence (P15823 whole entry): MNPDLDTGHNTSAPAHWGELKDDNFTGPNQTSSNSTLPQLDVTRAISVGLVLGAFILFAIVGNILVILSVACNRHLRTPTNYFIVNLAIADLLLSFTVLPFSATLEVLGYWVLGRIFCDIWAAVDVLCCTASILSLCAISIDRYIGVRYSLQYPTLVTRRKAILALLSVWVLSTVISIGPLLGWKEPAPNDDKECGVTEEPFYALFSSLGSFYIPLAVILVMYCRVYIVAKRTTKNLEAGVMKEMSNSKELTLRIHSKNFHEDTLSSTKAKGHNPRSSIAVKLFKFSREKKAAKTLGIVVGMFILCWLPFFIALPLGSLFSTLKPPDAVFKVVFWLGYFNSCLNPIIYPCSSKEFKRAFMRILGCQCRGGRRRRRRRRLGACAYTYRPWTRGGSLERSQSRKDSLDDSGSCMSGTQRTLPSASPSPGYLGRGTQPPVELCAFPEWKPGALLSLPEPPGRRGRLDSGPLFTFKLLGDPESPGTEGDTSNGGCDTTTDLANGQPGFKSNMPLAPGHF
T2 sequence (P23944 whole entry): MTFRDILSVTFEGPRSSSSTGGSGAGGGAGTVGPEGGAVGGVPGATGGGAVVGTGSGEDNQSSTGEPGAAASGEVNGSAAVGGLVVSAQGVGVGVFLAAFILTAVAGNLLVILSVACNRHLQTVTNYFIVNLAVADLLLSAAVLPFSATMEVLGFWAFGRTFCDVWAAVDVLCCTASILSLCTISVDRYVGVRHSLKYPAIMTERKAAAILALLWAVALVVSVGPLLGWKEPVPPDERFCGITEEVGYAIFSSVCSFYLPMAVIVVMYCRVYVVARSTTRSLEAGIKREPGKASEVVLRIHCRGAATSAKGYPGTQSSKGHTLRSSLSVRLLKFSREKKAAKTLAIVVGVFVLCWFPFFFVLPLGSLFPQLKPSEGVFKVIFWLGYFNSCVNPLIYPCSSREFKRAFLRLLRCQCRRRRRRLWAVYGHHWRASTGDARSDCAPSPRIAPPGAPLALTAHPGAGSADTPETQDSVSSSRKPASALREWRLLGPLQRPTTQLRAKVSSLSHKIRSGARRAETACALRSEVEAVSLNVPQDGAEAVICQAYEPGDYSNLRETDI
T2 sequence (P43140 whole entry): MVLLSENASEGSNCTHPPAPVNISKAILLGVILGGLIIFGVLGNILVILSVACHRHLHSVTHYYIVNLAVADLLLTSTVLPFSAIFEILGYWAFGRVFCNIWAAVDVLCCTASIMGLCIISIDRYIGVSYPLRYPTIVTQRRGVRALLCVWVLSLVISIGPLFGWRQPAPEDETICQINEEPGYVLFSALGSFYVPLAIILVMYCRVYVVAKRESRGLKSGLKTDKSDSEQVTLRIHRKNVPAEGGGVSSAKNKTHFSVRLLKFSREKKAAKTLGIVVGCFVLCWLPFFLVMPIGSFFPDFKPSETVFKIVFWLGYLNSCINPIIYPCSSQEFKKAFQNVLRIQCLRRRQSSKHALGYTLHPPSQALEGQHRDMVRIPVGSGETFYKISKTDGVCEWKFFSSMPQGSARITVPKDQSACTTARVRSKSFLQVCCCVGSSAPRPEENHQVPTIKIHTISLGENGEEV

[4] = system: Rattus norvegicus; experiment: compound was tested for antipsychotic activity by conditioned avoidance response(CAR) assay in rats with a pretreatment period of 30 min upon intra peritoneal administration at a concentration of 5 mg/kg.; assay type: functional
Procedure, shortened: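 Rat conditioned avoidance test modified from Martin et al. Trained rats (N = 4) were run in 1-h sessions on two consecutive days. Fed animals had food and water until placed in the test chambers. Dosing was ip with 30 min pretreatment, and activity was expressed as percent inhibition at the stated dose.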

[5] = system: Rattus norvegicus; experiment: as §1; assay type: functional; remark: listed apart in the source
[6] = system: Rattus norvegicus; experiment: compound was tested for antipsychotic activity by conditioned avoidance response(CAR) assay in rats with a pretreatment period of 30 min upon intra peritoneal administration at a concentration of 1 mg/kg.; assay type: functional; procedure, shortened: as §2
[7] = system: Rattus norvegicus; experiment: Percent catalepsy in male Spargue-Dawley rat at pretreatment time 240 mins and when administered ip at dose 50 mg/kg; assay type: functional; settings: route intraperitoneal
Procedure, shortened: (§3)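 Catalepsy in rats, groups of five per drug treatment, scored blind to drug and dose. Each session included a saline or vehicle negative control and a haloperidol 2 mg/kg positive control. Deaths during the experiment were recorded in the catalepsy column as number dead out of five.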

[8] = system: Rattus norvegicus; experiment: Percent catalepsy in male Spargue-Dawley rat at pretreatment time 60 mins and when administered ip at dose 50 mg/kg; assay type: functional; settings: route intraperitoneal; procedure, shortened: as §3
[9] = system: Rattus norvegicus; experiment: compound was tested for antipsychotic activity by conditioned avoidance response(CAR) assay in rats with a pretreatment period of 60 min upon peroral administration at a concentration of 20 mg/kg.; assay type: functional; settings: route oral
[10] = system: Rattus norvegicus; experiment: compound was tested for antipsychotic activity by conditioned avoidance response(CAR) assay in rats with a pretreatment period of 30 min upon peroral administration; assay type: functional; settings: po; procedure, shortened: as §2

SMILES	Ki [1] [nM]	inhibition in vivo at 15 mg/kg [2] [%]	Ki [3] [nM]	inhibition in vivo at 5 mg/kg [4] [%]	inhibition in vivo at 15 mg/kg [5] [%]	inhibition in vivo at 1 mg/kg [6] [%]	Catalepsy [7] [%]	Catalepsy [8] [%]	inhibition in vivo at 20 mg/kg [9] [%]	ED50 [10] [mg/kg]
CC(C)Oc1ccccc1N1CCN(Cc2cccc(C(=O)N3CCCCC3=O)c2)CC1	3.9	-92.4	6.4	-11.2	–	–	–	–	–	–
CC(C)Oc1ccccc1N1CCN(Cc2cccc(C(=O)N3CCC3)c2)CC1	3.4	–	1.2	–	-87	–	–	–	–	–
CC(C)Oc1ccccc1N1CCN(Cc2cccc(C(=O)N(C)C3CCCCC3)c2)CC1	1.2	–	1.2	-98.9	–	-9.3	58.1	0	–	–
CCCc1ccccc1N1CCN(Cc2cccc(C(=O)N3CCCCC3)c2)CC1	9.1	–	16	–	-0.7	–	–	–	–	–
O=C(c1cccc(CN2CCN(c3ccccc3Cl)CC2)c1)N1CCCCC1	8.2	–	16	-67.9	-68.6	–	–	–	–	–
COCCN1CCN(Cc2cccc(C(=O)N3CCCCCC3)c2)CC1	–	–	> 1000	–	–	–	–	–	–	–
CC(C)Oc1ccccc1N1CCN(Cc2cccc(C(=O)N3CCCCCCC3)c2)CC1	0.13	–	1.9	-90.4	–	-24.5	17.6	34.4	-84.7	–
CC(C)Oc1ccccc1N1CCN(Cc2cccc(C(=O)N3CCOCC3)c2)CC1	3.2	–	29	-95.4	–	-94.5	–	–	-96.2	–
O=C(c1cccc(CN2CCN(c3ccccc3C(F)(F)F)CC2)c1)N1CCCCC1	0.8	–	3.3	-5.5	-59.7	–	–	–	–	–
O=C(c1cccc(CN2CCN(c3ccccc3)CC2)c1)N1CCCCC1	7.2	–	44	-2.2	-82.1	–	–	–	–	–
CC(C)Oc1ccccc1N1CCN(C(C)c2cccc(C(=O)N3CCCCC3)c2)CC1 (stereo not given)	> 1000	-7.1	87	–	–	–	–	–	–	–
CCCCN(CCCC)C(=O)c1cccc(CN2CCN(c3ccccc3OC(C)C)CC2)c1	0.8	–	3.3	–	-5.6	–	–	–	–	–
O=C(c1cccc(CN2CCN(CCO)CC2)c1)N1CCCCCC1	–	–	> 1000	-2.1	–	–	–	–	–	–
O=C(c1cccc(CN2CCN(c3cccc4ccccc34)CC2)c1)N1CCCCC1	1.8	–	57	–	-18.8	–	–	–	–	–
CN1CCN(Cc2cccc(C(=O)N3CCCCC3)c2)CC1	–	–	> 1000	–	0.4	–	–	–	–	–
CC(C)Oc1ccccc1N1CCN(Cc2cccc(C(N)=O)c2)CC1	18	–	11.4	-88.5	–	-3	–	–	-1.1	–
CC(C)Oc1ccccc1N1CCN(Cc2cccc(C(=S)N3CCCCC3)c2)CC1	1.1	–	2.3	-71.6	–	–	–	–	–	–

SMILES	Ki [1] [nM]	inhibition in vivo at 15 mg/kg [2] [%]	Ki [3] [nM]	inhibition in vivo at 5 mg/kg [4] [%]	inhibition in vivo at 15 mg/kg [5] [%]	inhibition in vivo at 1 mg/kg [6] [%]	Catalepsy [7] [%]	Catalepsy [8] [%]	inhibition in vivo at 20 mg/kg [9] [%]	ED50 [10] [mg/kg]
CC(C)Oc1ccccc1N1CCN(Cc2cccc(C(=O)NC3CCCCC3)c2)CC1	4.1	–	3.4	-17.6	-86.2	–	–	–	–	–
O=C(c1cccc(CN2CCN(c3ncccn3)CC2)c1)N1CCCCC1	12	–	–	-17.9	-6.8	–	–	–	–	–
CC(C)Oc1cc(F)ccc1N1CCN(Cc2cccc(C(=O)N3CCCCC3)c2)CC1	4.2	–	6	-82.6	–	-22.6	50	45.2	–	–
O=C(c1cccc(CN2CCN(c3cccc(Cl)c3)CC2)c1)N1CCCCC1	1.2	–	11.4	-36.1	–	–	33.9	21.8	-27.9	–
O=C(c1cccc(CN2CCN(c3cccc(C(F)(F)F)c3)CC2)c1)N1CCCCC1	2.3	–	562	-3.7	-71.6	–	–	–	–	–
CC(C)Oc1ccccc1C1(O)CCN(Cc2cccc(C(=O)N3CCCCC3)c2)CC1	> 1000	–	110	0.9	–	–	–	–	–	–
O=C(c1cccc(CN2CCN(c3ccc4ccoc4c3)CC2)c1)N1CCCCC1	0.21	–	13	-82.4	–	–	–	–	–	–
CC(C)Oc1ccccc1N1CCN(Cc2cccc(C(=O)Nc3ccc(F)cc3)c2)CC1	11	–	11	–	-2.5	–	–	–	–	–
CC(C)Oc1ccccc1N1CCN(CCCCc2ccc(C(=O)N3CCCCC3)cc2)CC1	–	-95.3	284	–	–	–	–	–	–	–
N#Cc1ccccc1N1CCN(Cc2cccc(C(=O)N3CCCCC3)c2)CC1	2.5	–	19	-73.9	–	-5.3	–	–	-5.4	–
CC(C)Oc1ccccc1N1CCN(CCc2ccc(C(=O)N3CCCCC3)cc2)CC1	2.5	-98.2	2.1	–	–	-1.1	–	–	–	–
O=C(c1cccc(CN2CCN(c3ccccc3F)CC2)c1)N1CCCCC1	16	–	27	–	-84.3	–	–	–	–	–
CCN1CCCC1CNC(=O)c1cccc(CN2CCN(c3ccccc3OC(C)C)CC2)c1 (stereo not given)	121	–	486	-19.4	-74.9	–	–	–	–	–
O=C(c1cccc(CN2CCN(c3ccc(Cl)cc3)CC2)c1)N1CCCCC1	121	–	486	–	-4.7	–	–	–	–	–
O=C(c1cccc(CN2CCN(c3cccc([N+](=O)[O-])c3)CC2)c1)N1CCCCC1	24	–	> 1000	-1.3	-77.7	–	–	–	–	–
CN1CCN(C2=Nc3cc(Cl)ccc3Nc3ccccc32)CC1 [CLOZAPINE]	–	–	–	–	–	–	–	–	–	9.3
